Laboratory results taken from ChEMBL document CHEMBL4229376, “Optimization of the pharmacokinetic properties of potent anti-trypanosomal triazine derivatives” (Eur J Med Chem, 2018).
Activity calls are given as the source filed them. No cut-off for these calls is given here.

Tests used:
Plasmodium falciparum = test: Antiplasmodial activity against chloroquine-resistant Plasmodium falciparum K1 infected in human erythrocytes after 72 hrs by Malstat reagent-based spectrophotometric analysis; type: functional, organism-based; conditions: K1, 72 h
[1] = Cytotoxicity against human MRC5 SV2 cells after 72 hrs by resazurin dye-based fluorimetric analysis; type: cell-based; conditions: MRC-5 SV2, 72 h
[2] = Drug metabolism in mouse liver microsomes assessed as CYP450 mediated compound […] by measuring parent compound remaining at 5 uM after 15 mins in presence of NADPH by UPLC/MS/ESI analysis; type: ADME; conditions: read-out: Stability
[3] = Drug metabolism in mouse liver microsomes assessed as UGT mediated compound […] by measuring parent compound remaining at 5 uM after 15 mins in presence of UDPGA by UPLC/MS/ESI analysis; type: ADME; conditions: 0.25 h
Procedure, shortened: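 Metabolic stability was run with mouse liver microsomal fraction (S9) and read as percent parent compound remaining over incubation time. Diclofenac served as the reference compound.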

[4] = Drug metabolism in human liver microsomes assessed as CYP450 mediated compound […] by measuring parent compound remaining at 5 uM after 15 mins in presence of NADPH by UPLC/MS/ESI analysis; type: ADME; conditions: read-out: Stability
[5] = Drug metabolism in human liver microsomes assessed as UGT mediated compound […] by measuring parent compound remaining at 5 uM after 30 mins in presence of UDPGA by UPLC/MS/ESI analysis; type: ADME; conditions: read-out: Stability
[6] = Drug metabolism in human liver microsomes assessed as UGT mediated compound […] by measuring parent compound remaining at 5 uM after 60 mins in presence of UDPGA by UPLC/MS/ESI analysis; type: ADME; conditions: read-out: Stability
[7] = tested on: Trypanosoma brucei brucei; test: Antitrypanosomal activity against Trypanosoma brucei brucei Squib 427 infected in Swiss mouse assessed as mouse survival at 25 mg/kg, po bid for 5 days and measured on day 14 post infection; type: functional, organism-based
Procedure, shortened: (§1)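 Acute T. b. brucei mouse infection model. Dosing was PO or IP at 10–50 mg/kg, once (SID) or twice (BID) daily for 5 days after infection, with 3 mice per group. […] Read-outs were mean survival time and survivors on day 14 post infection.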

[8] = tested on: Trypanosoma brucei brucei; test: Antitrypanosomal activity against Trypanosoma brucei brucei Squib 427 infected in Swiss mouse assessed as mouse survival at 10 mg/kg, ip administered as single dose for 5 days and measured on day 14 post infection; type: functional, organism-based; procedure, shortened: as §1
[9] = tested on: Trypanosoma brucei brucei; test: Antitrypanosomal activity against Trypanosoma brucei brucei Squib 427 infected in Swiss mouse assessed as mean survival days at 50 mg/kg, po administered as single dose for 5 days; type: functional
Procedure, shortened: (§2)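 Acute mouse infection model with T. b. brucei. Dosing ran for 5 days after infection, orally or intraperitoneally, once or twice daily. Groups were 3 mice each, with vehicle-treated infected controls. The read-out was mean survival time in days, plus the number of survivors on day 14 post-infection.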

[10] = tested on: Trypanosoma brucei brucei; test: Antitrypanosomal activity against Trypanosoma brucei brucei Squib 427 infected in Swiss mouse assessed as mean survival days at 50 mg/kg, po bid for 5 days; type: functional; procedure, shortened: as §2
[11] = Drug metabolism in human plasma assessed as parent compound remaining after 30 mins by UPLC/MS/ESI analysis; type: ADME, cell-free; conditions: read-out: Stability
[12] = Drug metabolism in human plasma assessed as parent compound remaining after 60 mins by UPLC/MS/ESI analysis; type: ADME, cell-free; conditions: read-out: Stability
[13] = Protein binding in mouse plasma at 2 uM after 6 hrs by equilibrium dialysis and LC-MS analysis; type: ADME, cell-free; conditions: read-out: PPB (converted)
[14] = Protein binding in 10% FBS in Trypanosoma brucei culture medium at 2 uM after 6 hrs by equilibrium dialysis and LC-MS analysis; type: ADME, cell-free, Bos taurus, Serum; conditions: cattle, read-out: PB
[15] = tested on: Trypanosoma brucei brucei; test: Antitrypanosomal activity against Trypanosoma brucei brucei Squib 427 assessed as reduction in parasite growth at 7 to 14 times IC50 after 48 hrs resazurin dye-based fluorimetric analysis; type: functional, organism-based
Procedure, shortened: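 In vitro time course of T. b. brucei growth in the presence of compound, with parasite growth expressed as % of control.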

[16] = Drug level in Swiss mouse blood infected with Trypanosoma brucei brucei Squib 427 at 25 mg/kg, po bid for 5 days measured after 2 hrs after last dose by UPLC/MS/ESI analysis; type: ADME, organism-based; conditions: whole blood, read-out: Drug uptake
[17] = Drug uptake in Swiss mouse blood at 50 mg/kg, po administered as single dose after 1 hr by UPLC/MS/ESI analysis; type: ADME, organism-based; conditions: whole blood, read-out: Drug uptake
Procedure, shortened: (§3)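 Mice were given the compound orally as a single dose of either 25 or 50 mg/kg, one group per dose. Plasma concentrations were followed over time up to 24 h, and the pharmacokinetic parameters were derived from the concentration-time profile.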

[18] = Drug uptake in Swiss mouse blood at 50 mg/kg, po administered as single dose after 24 hrs by UPLC/MS/ESI analysis; type: ADME, organism-based; conditions: whole blood, read-out: Drug uptake; procedure, shortened: as §3
[19] = Drug uptake in Swiss mouse blood at 25 mg/kg, po administered as single dose after 0.5 hrs by UPLC/MS/ESI analysis; type: ADME, organism-based; conditions: whole blood, read-out: Drug uptake; procedure, shortened: as §3
[20] = Drug uptake in Swiss mouse blood at 25 mg/kg, po administered as single dose after 1 hr by UPLC/MS/ESI analysis; type: ADME, organism-based; conditions: whole blood, read-out: Drug uptake; procedure, shortened: as §3
[21] = Drug uptake in Swiss mouse blood at 25 mg/kg, po administered as single dose after 4 hrs by UPLC/MS/ESI analysis; type: ADME, organism-based; conditions: whole blood, read-out: Drug uptake; procedure, shortened: as §3
[22] = Tmax in Swiss mouse infected with Trypanosoma brucei brucei Squib 427 at 50 mg/kg, po bid for 5 days after 24 hrs by UPLC/MS/ESI analysis; type: ADME, organism-based; conditions: in vivo
[23] = AUC (0 to >4 hrs) in Swiss mouse infected with Trypanosoma brucei brucei Squib 427 at 50 mg/kg, po bid for 5 days by UPLC/MS/ESI analysis; type: ADME, organism-based; conditions: in vivo
[24] = Clearance in Swiss mouse infected with Trypanosoma brucei brucei Squib 427 at 50 mg/kg, po bid for 5 days after 24 hrs by UPLC/MS/ESI analysis; type: ADME, organism-based; conditions: in vivo
[25] = Tmax in Swiss mouse infected with Trypanosoma brucei brucei Squib 427 at 25 mg/kg, po administered as single dose after 24 hrs by UPLC/MS/ESI analysis; type: ADME, organism-based; conditions: in vivo
[26] = Half life in Swiss mouse infected with Trypanosoma brucei brucei Squib 427 at 25 mg/kg, po administered as single dose after 24 hrs by UPLC/MS/ESI analysis; type: ADME, organism-based; conditions: in vivo
Mus musculus = test: Apparent volume of distribution in Swiss mouse infected with Trypanosoma brucei brucei Squib 427 at 25 mg/kg, po administered as single dose after 24 hrs by UPLC/MS/ESI analysis; type: ADME, organism-based; conditions: in vivo
[27] = Tmax in Swiss mouse at 25 mg/kg, po administered as single dose after 24 hrs by UPLC/MS/ESI analysis; type: ADME, organism-based; conditions: in vivo; procedure, shortened: as §3
[28] = Protein binding in mouse plasma at 10 uM after 6 hrs by equilibrium dialysis and LC-MS analysis; type: ADME, cell-free; conditions: read-out: PPB (converted)
[29] = Protein binding in 10% FBS in Trypanosoma brucei culture medium assessed as drug recovery at 2 uM after 6 hrs by equilibrium dialysis and LC-MS analysis; type: ADME, cell-free, Bos taurus, Serum; conditions: cattle, read-out: Drug recovery
[30] = Protein binding in 10% FBS in Trypanosoma brucei culture medium at 10 uM after 6 hrs by equilibrium dialysis and LC-MS analysis; type: ADME, cell-free, Bos taurus, Serum; conditions: cattle, read-out: PB
[31] = Protein binding in 10% FBS in Trypanosoma brucei culture medium assessed as drug recovery at 10 uM after 6 hrs by equilibrium dialysis and LC-MS analysis; type: ADME, cell-free, Bos taurus, Serum; conditions: cattle, read-out: Drug recovery

Nc1nc(Nc2ccc(F)cc2)nc(Oc2ccc(F)cc2)n1
IC50 (Plasmodium falciparum): > 64 µM | IC50 [1]: > 64 µM | remaining at 0.25 h, 5 µM [2]: 76% | Stability [3]: 97% | remaining at 0.25 h, 5 µM [4]: 93% | remaining at 0.5 h, 5 µM [5]: 97% | remaining at 1 h, 5 µM [6]: 96% | Activity [7]: inactive | Activity [8]: inactive | MST [9]: 7 days | MST [10]: 5.7 days | remaining at 0.5 h [11]: 91% | remaining at 1 h [12]: 88% | fraction unbound at 6 h, 2 µM [13]: 0.04 | fraction unbound at 6 h, 2 µM [14]: 0.5 to 0.51 | Activity [15]: inactive | concentration at 2 h [16]: 1100 ng/mL | concentration at 1 h [17]: 1730 ng/mL | concentration at 24 h [18]: 150 ng/mL | concentration at 0.5 h [19]: 842 ng/mL | concentration at 1 h [20]: 1180 ng/mL | concentration at 4 h [21]: 929 ng/mL | Tmax [22]: 1.3 h | AUC [23]: 9350 ng·h/mL | CL/F [24]: 89.9 mL/min | Tmax [25]: 0.8 h | half-life [26]: 0.85 h | Vz (Mus musculus): 13 L | Tmax [27]: 2.3 h | fraction unbound at 6 h, 10 µM [28]: 0.023 | recovery at 6 h, 2 µM [29]: 96.1% | fraction unbound at 6 h, 10 µM [30]: 0.498 | recovery at 6 h, 10 µM [31]: 71.1%
